UPR CHOP act = activators of apoptotic arm of unfolded protein response (CHOP) | AID 449763 | activation, % at 10 µM | CHO-CHOP luciferase reporter, UPR activation, luminescence; percent of tunicamycin response over DMSO baseline | 330,000 tested, 0.34% active;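 active = at 10 µM dose, activation of 40% or more, normalized to positive control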;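 also: 100% = tunicamycin at 10 µg/mL and 0% = DMSO alone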
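assay system = CHO CHOP reporter cells | amount = 500 CHO-CHOP cells per well | buffer or medium = F12 with 10% FBS | incubation = 16-18 h cell attachment, then 6 h compound exposure, 37 °C | detection = luminescence read with Steady-Glo | read-out = percent activation relative to tunicamycin control | controls = tunicamycin high control, DMSO low control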
CHOP inhibitor = blocks CHOP induction under ER stress | inhibition, % at 10 µM | CHO-K1 CHOP-promoter luciferase, tunicamycin-induced, 15-18 h | 220,000 tested, 3.8% active | AID 2732;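 active = compounds that reduced the stress-induced luciferase reporter signal by more than about 70% of percent inhibition, limit read from the data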;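 also: 0% = tunicamycin plus vehicle and 100% = wells without tunicamycin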
XBP1 UPR activ = adaptive UPR (XBP1) activation. CHO-XBP1 luciferase reporter, IRE1-XBP1 UPR activation, luminescence; percent of tunicamycin response, DMSO as zero. activation, % at 20 µM. 330,000 tested, 0.33% active. AID 463104;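 active = versus positive control, 20 µM dose yields 30% or more activation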;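 also: 100% = tunicamycin at 10 µg/mL and 0% = DMSO only wells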
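Material: CHO-XBP1 cells stably carrying IRE1-XBP1-driven luciferase reporter / Amount: 1000 cells per well / Compound: 20 µM, 1% DMSO / Times: 6 h treatment, 37 °C / Detection: luciferase luminescence / Measure: % activation of reporter signal versus tunicamycin and DMSO controls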
Gli-Sufu block = Gli-Sufu pathway antagonism. Sufu-KO-LIGHT fibroblasts, Gli luciferase reporter luminescence. inhibition, % at 5 µM. 340,000 tested, 0.74% active;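 active = inhibition above about 55%, limit read from the data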;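 also: 0% = DMSO-treated cells and 100% = wells with medium but no cells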
Jurkat NFkB inh = lowers PMA/ionomycin-induced NF-kB signal in Jurkat cells; PMA/ionomycin-induced NF-kB luciferase reporter, luminescence; inhibition, % at 4 µM; 330,000 tested, 0.53% active; in the data active = inhibition above about 50%
697 NFkB inh = lowers PMA/ionomycin-induced NF-kB signal in 697 B cells. 697 B-cell NF-kB luciferase reporter, 16 h. inhibition, % at 4 µM. 330,000 tested, 0.33% active. AID 435022; in the data active = inhibition above about 35%
UPR XBP1 confirm = adaptive UPR (XBP1) activation, confirmed; CHO-XBP1 IRE1-XBP1 luciferase reporter, luminescence; 1,000 tested, 63% active; AID 485299; activation, % at 20 µM; shares compounds with XBP1 UPR activ;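 active = reporter signal at least 30% of the positive control's activation in two or more of four replicate wells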;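 also: plate controls were DMSO negative control for no effect and tunicamycin 10 µg/mL positive control for full effect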
Starred values were filed as active, the others as inactive; · = not tested or not shown. Sampled rows, rich in hits. Any-hit rate of the full collection: about 3.9%.

SMILES	UPR CHOP act	CHOP inhibitor	XBP1 UPR activ	Gli-Sufu block	Jurkat NFkB inh	697 NFkB inh	UPR XBP1 confirm
c1ccc(-c2ccc(C3=Nn4c(nnc4-c4cc(-c5ccccc5)n[nH]4)SC3)cc2)cc1	5	-32	64*	1	-4	-11	23
COc1ccccc1NC(CC(=O)c1ccccc1)C(=O)OCC(=O)c1ccc(C)c(C)c1 (stereo not drawn)	2	3	36*	-12	-109	-197	-2
CN(CCc1ccccc1)C(=O)c1ccc(NC(=O)Cc2ccc([N+](=O)[O-])cc2)cc1	3	·	-3	21	1	16	·
Cc1cccc(N2CCN(S(=O)(=O)c3ccc(-c4ccc(=O)[nH]n4)o3)CC2)c1C	-1	·	0	14	15	3	·
COc1ccccc1NC(=O)c1cc2c(CO)cnc(C)c2oc1=Nc1ccccc1	12	·	501*	17	-24	14	168*
CC/C(=N/Nc1ccccc1)c1cnnc(-c2ccccc2)n1	4	40	69*	17	-19	-27	10
CC(NC(=O)COc1ccc(S(=O)(=O)N2CCCC2)cc1)c1ccccc1 (stereo not drawn)	0	·	-1	-7	4	16	·
CCOC(=O)/C=c1\s/c(=C\c2ccc(C(=O)OC)cc2)c(=O)n1CC(=O)Nc1ccccc1	27	-8	92*	-5	6	11	1
CCOC(=O)NC(=S)Nc1ccc(C(C)(C)C)cc1	5	9	5	-12	-28	-16	·
CCOC(=O)C1=C(C)N=C2c3ccccc3C(=O)C2C1c1ccc(C)cc1 (stereo not drawn)	2	74*	32*	9	-1	34	28*
COc1ccc(C)cc1NC(=O)CCCN1C(=O)C(c2ccccc2)Oc2cccnc21 (stereo not drawn)	0	·	-7	-5	2	-43	·
Cn1c(=O)c2c(nc(N3CCCCC3)n2CCSc2nc3ccccc3s2)n(C)c1=O	1	-12	4	20	-5	-46	·
O=C(c1ccc2nc(Cc3cccc(Cl)c3)oc2c1)N1CCC[C@H]1CO	1	·	-5	-4	3	-1	·
CCn1c(SCC(=O)NC(=O)c2ccccc2OC)nc2ccccc21	1	·	-2	-4	-7	15	·
Cc1ccc(NC(=O)CSc2ccccc2NC(=O)c2cccc(Cl)c2)cc1Cl	7	57	36*	-1	2	-6	18
CCOC(=O)c1c(NC(=O)c2cc(C)on2)c2cc([N+](=O)[O-])ccc2n1C	20	-5	84*	-2	9	-16	49*
Cc1nn(-c2ccccc2)c(N)c1-c1ccccc1	2	-13	2	-17	-45	-39	·
CN(C)C(=O)c1cc(C(=O)c2ccccc2Br)c[nH]1	1	·	1	-8	-2	0	·
N=c1n(Cc2ccccc2)c2ccccc2n1CC(O)COc1ccccc1 (stereo not drawn)	-3	41	2	42	10	-25	·
COC(=O)c1sccc1NC(=O)Nc1ccc(C)c(C)c1	2	·	-3	-76	-4	-159	·
CCOC(=O)C1=C(O)/C(=C/c2cn(CC(=O)NCC3CCCO3)c3ccccc23)SC1=Nc1ccc(C)cc1 (stereo not drawn)	23	·	66*	11	18	-12	31*
O=C1c2cccc3cc(Br)cc(c23)C(=O)N1Nc1ccc(Br)cc1	22	38	40*	-8	1	-20	33*
O=C(O)c1ccccc1NS(=O)(=O)c1cccc(C(F)(F)F)c1	0	1	1	2	14	5	·
COc1ccc(OC)c(NC(=O)c2oc3ccccc3c2NC(=O)C2CC2)c1	1	·	60*	-4	10	0	40*
Cc1cc(-n2c(SCC(=O)Nc3ccc(F)c(F)c3)nc3n[nH]c(C)c3c2=N)ccc1Cl	10	·	34*	-22	23	-11	60*
SMILES	UPR CHOP act	CHOP inhibitor	XBP1 UPR activ	Gli-Sufu block	Jurkat NFkB inh	697 NFkB inh	UPR XBP1 confirm
Cc1cc(NC(=O)c2sc(Nc3cccc(C(F)(F)F)c3)nc2N)no1	4	10	1	6	-15	0	·
Cc1ccc(S(=O)(=O)Nc2c(C)nn(C)c2C)c(C)c1	2	·	-4	11	-3	-1	·
O=C(O)CC(c1ccccc1)N1C(=O)c2ccccc2C1=O (stereo not drawn)	-1	·	-2	-2	-3	19	·
Cc1nn(-c2ccccn2)c2c1C(=O)CC(C)(C)C2N=[N+]=[N-] (stereo not drawn)	·	·	·	-50	·	·	·
COc1cc(/C=C(\C#N)c2nc3ccccc3[nH]2)cc(Br)c1OCc1ccccc1	10	46	8	5	17	-8	·
COc1ccc(-c2cc(C(F)F)n3ncc(C(=O)N4CCCCC4)c3n2)cc1	1	39	5	3	-5	9	·
COc1cc(/C=N/Nc2nc(Nc3ccc(C)cc3)nc(-n3nc(C)cc3C)n2)cc(OC)c1OC	14	22	50*	12	39	9	69*
O=C(Oc1ccc2c(c1)OCO2)c1cc2c(s1)CCC2	35	·	37*	-2	37	-19	9
Cc1cc(C)c2c(c1)/C(=N\N=c1\sc3ccccc3n1C)C(=O)N2	18	69	30*	-3	-5	-14	28
Cc1cccc(C(=O)NC(=S)NNC(=O)c2cccs2)c1	5	52	2	-13	-4	0	·
COc1ccc(C(=O)N/N=C/c2ccccc2OC(=O)c2ccccc2)cc1	2	·	51*	-23	-35	-106	30
O=S(=O)(c1ccc2nc(-c3ccccc3)[nH]c2c1)N1CCN(c2ccc(Cl)cc2)CC1	20	105*	90*	-6	6	-17	115*
COc1ccc(/C=C2\SC(=S)N(c3cccnc3)C2=O)cc1	2	30	-3	-2	18	24	·
Cc1nc2c(N=Nc3ccccc3F)c(N)nn2c(N)c1C#N	15	2	44*	-32	-30	-15	21
COc1cc2nc(N3CCN(c4cc(C)ccc4C)CC3)nc(N)c2cc1OC	36	·	109*	22	26	-18	62*

Screening data as filed in PubChem.
